In one test the test system is rat colonic mucosa. Put plainly: Short-circuit current assay on rat colonic mucosa. Conditions: rat distal colonic mucosa.
The target of test [1] is T1, human wt-CFTR (Homo sapiens, UniProt P13569). The class given is cell-based.
Test [2] addresses T1, human wt-CFTR. Put plainly: Fluorescence assay of CFTR channel function. It is filed as cell-based. Conditions: FRT cells expressing wild-type CFTR, in the presence of 0.1 μmol/L forskolin.
The test system of test [3] is ΔF508-CFTR. Put plainly: Potentiation of ΔF508-CFTR. It is filed as cell-based. Conditions: ΔF508-CFTR versus wt-CFTR.
Test [4] has as its system mouse tracheal submucosal glands. As to the kind of experiment: Measurement of individual submucosal gland fluid secretion in mouse trachea. Conditions: 10 μmol/L osthole in serosal bathing solution. The gist of the method:
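Cranial segment of freshly excised mouse trachea mounted on a sponge, soaked in Krebs–Henseleit solution, mucosal side up in a humidified 5% CO2/95% air chamber at 37°C. Mucosa cleared with saline, nitrogen-dried, then covered with saline-saturated oil. Some tissues pre-incubated 30 min with 20 μmol/L CFTRinh-172. Gland droplets imaged by reflected-light microscopy after stimulation; secretion rate computed from droplet diameter assuming hemispherical shape.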

The target in test [5] is ΔF508-CFTR. Conditions: read-out: affinity in potentiating ΔF508-CFTR; ref Xu et al., 2008; cited from earlier work.

Results on five compounds are retold here after publication PMC3180640 (Frontiers in Pharmacology, 2011).

T1 sequence (P13569 whole entry): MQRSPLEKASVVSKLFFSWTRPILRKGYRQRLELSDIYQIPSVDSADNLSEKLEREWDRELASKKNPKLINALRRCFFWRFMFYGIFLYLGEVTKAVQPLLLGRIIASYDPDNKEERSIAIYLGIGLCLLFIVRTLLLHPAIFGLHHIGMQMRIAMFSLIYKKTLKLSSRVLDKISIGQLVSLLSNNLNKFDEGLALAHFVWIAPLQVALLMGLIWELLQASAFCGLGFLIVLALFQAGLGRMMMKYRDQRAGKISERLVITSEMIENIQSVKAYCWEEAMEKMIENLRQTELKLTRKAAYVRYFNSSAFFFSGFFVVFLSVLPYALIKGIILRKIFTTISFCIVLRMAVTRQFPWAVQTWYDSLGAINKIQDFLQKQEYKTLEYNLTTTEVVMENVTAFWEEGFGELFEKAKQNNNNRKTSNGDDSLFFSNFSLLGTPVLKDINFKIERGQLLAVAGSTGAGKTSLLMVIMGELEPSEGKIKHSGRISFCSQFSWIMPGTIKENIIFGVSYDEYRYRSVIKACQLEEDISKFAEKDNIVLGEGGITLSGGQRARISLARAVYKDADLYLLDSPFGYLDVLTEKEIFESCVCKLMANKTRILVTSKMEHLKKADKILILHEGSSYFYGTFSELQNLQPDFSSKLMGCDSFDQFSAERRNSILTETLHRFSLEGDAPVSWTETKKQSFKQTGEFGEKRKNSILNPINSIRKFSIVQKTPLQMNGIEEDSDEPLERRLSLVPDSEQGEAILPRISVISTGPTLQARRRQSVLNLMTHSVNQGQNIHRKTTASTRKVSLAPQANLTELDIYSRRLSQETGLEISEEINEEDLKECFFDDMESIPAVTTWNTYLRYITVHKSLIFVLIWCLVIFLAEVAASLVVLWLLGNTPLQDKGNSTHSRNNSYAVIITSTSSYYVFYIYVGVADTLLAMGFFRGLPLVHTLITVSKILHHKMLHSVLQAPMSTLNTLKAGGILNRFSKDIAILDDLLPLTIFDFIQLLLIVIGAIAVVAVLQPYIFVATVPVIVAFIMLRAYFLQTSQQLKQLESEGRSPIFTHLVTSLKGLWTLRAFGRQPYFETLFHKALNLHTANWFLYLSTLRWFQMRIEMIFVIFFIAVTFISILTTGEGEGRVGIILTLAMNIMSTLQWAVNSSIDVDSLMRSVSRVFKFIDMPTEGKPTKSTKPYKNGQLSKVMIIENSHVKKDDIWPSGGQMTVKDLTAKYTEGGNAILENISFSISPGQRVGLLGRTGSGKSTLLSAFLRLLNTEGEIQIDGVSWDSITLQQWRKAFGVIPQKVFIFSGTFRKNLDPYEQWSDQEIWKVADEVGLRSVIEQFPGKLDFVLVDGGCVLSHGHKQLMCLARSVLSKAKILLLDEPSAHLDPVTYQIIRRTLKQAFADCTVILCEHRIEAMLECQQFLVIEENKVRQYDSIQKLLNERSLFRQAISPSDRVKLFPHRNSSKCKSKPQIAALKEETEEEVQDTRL

For the compound `O=C(O)c1ccc(/C=C2\SC(=S)N(c3cccc(C(F)(F)F)c3)C2=O)cc1` [CFTRinh-172, reference compound], the “effect on osthole-stimulated chloride secretion” value in the test with rat colonic mucosa was “completely abolished the osthole-stimulated chloride secretion”. Further, the “block of coumarin-stimulated Cl− current” value at human wt-CFTR [1] (CFTRinh-172 at 20 μmol/L) was “completely blocked the activations”.

Turning to `O=c1ccc2ccc3occc3c2o1` [isopsoralen], the “stimulation of wt-CFTR-mediated I− influx” value (from here on “stimulation”) at human wt-CFTR [2] is “stimulated wt-CFTR-mediated I^− influx in a concentration-dependent way”.

On to `CC(C)=CCOc1c2occc2cc2ccc(=O)oc12` [imperatorin], for which the “stimulation” value at human wt-CFTR [2] was “stimulated wt-CFTR-mediated I^− influx in a concentration-dependent way”.

As for `COc1ccc2ccc(=O)oc2c1CC=C(C)C` [osthole], in the test with ΔF508-CFTR [3], the “affinity in potentiating ΔF508-CFTR lower than in activating wt-CFTR” value is more than 200 fold. The “increase of fluid secretion rate compared to the saline control” value in test [4] was determined as 3.34 fold. Moreover, the Kd was approximately 10 µM on ΔF508-CFTR [5] and less than 0.05 µM at human wt-CFTR [1]. Besides, the “stimulation” value at human wt-CFTR [2] was “stimulated wt-CFTR-mediated I^− influx in a concentration-dependent way”.

In the case of `COc1cc2ccc(=O)oc2cc1OC` [scoparone], on human wt-CFTR [2], the “stimulation” value was “stimulated wt-CFTR-mediated I^− influx in a concentration-dependent way”.
